Reference: ChEMBL document CHEMBL1158902, “Polyprenylated benzophenones from Garcinia assigu and their potential cancer chemopreventive activities” (J Nat Prod, 2003)

system: Raji; test: Inhibition of TPA-induced EBV-early antigen activation in human Raji cells at 3.2 nmol after 48 hrs relative to TPA; type: cell-based; design: scale not given: the % may be the effect or the level left; conditions: human gammaherpesvirus 4
Procedure, shortened: (§1)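 Raji cells at 10^6 cells/mL were resuspended in RPMI 1640 with 10% FCS. Induction used 4 mM n-butyric acid plus 32 pmol TPA (20 ng/mL), with test compound added in DMSO. After 48 h at 37 °C, EA-positive cells were scored blind, at least 500 cells per assay. Activation is expressed as % of TPA-only control (100%) ± SD.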

SMILES | Activity [%]
O=C(c1ccc(O)c(O)c1)c1c(O)cc(O)cc1O [MACLURIN] | 80.2
CC(C)=CC[C@@H]1C[C@@]2(CC=C(C)C)C(=O)[C@](CC=C(C)C)(C(=O)C(C(=O)c3ccccc3)=C2O)C1(C)C [CLUSIANONE] | 87.7
CC1(C)[C@@H](O)CC[C@]2(C)[C@H]3C(=O)C=C4[C@@H]5C[C@@](C)(C(=O)O)CC[C@]5(C)CC[C@@]4(C)[C@]3(C)CC[C@@H]12 [ENOXOLONE] | 100
CC(C)=CC[C@H]1C[C@@]23C[C@@H](CC=C(C)C)C(C)(C)[C@@](CC=C(C)C)(C(=O)C(C(=O)c4ccc(O)c(O)c4)=C2OC1(C)C)C3=O [CAMBOGIN] | 87.1

system: Raji; test: Inhibition of TPA-induced EBV-early antigen activation in human Raji cells at 32 nmol after 48 hrs relative to TPA; type: cell-based; design: scale not given: the % may be the effect or the level left; conditions: human gammaherpesvirus 4; procedure, shortened: as §1

SMILES | Activity [%]
O=C(c1ccc(O)c(O)c1)c1c(O)cc(O)cc1O [MACLURIN] | 0
CC(C)=CC[C@@H]1C[C@@]2(CC=C(C)C)C(=O)[C@](CC=C(C)C)(C(=O)C(C(=O)c3ccccc3)=C2O)C1(C)C [CLUSIANONE] | 17.4
CC1(C)[C@@H](O)CC[C@]2(C)[C@H]3C(=O)C=C4[C@@H]5C[C@@](C)(C(=O)O)CC[C@]5(C)CC[C@@]4(C)[C@]3(C)CC[C@@H]12 [ENOXOLONE] | 15.6
CC(C)=CC[C@H]1C[C@@]23C[C@@H](CC=C(C)C)C(C)(C)[C@@](CC=C(C)C)(C(=O)C(C(=O)c4ccc(O)c(O)c4)=C2OC1(C)C)C3=O [CAMBOGIN] | 17.7

system: not listed separately; test: Cytotoxicity against human Raji cells assessed as cell viability at 32 nmol after 48 hrs by trypan blue assay; type: cell-based; conditions: read-out: Activity
Procedure, shortened: (§2)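 Raji cells grown to 10^6 cells/mL, pelleted, and resuspended in RPMI 1640 with 10% FCS. Medium held 4 mM n-butyric acid, 32 pmol TPA (20 ng/mL, in DMSO) and test compound in DMSO. Incubated 48 h at 37 °C. Cell number and viability counted by hemocytometer with Trypan Blue; at least 60% survival required for a valid result.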

SMILES | viability at 48 h, 32 nmol [%]
O=C(c1ccc(O)c(O)c1)c1c(O)cc(O)cc1O [MACLURIN] | 70
CC(C)=CC[C@@H]1C[C@@]2(CC=C(C)C)C(=O)[C@](CC=C(C)C)(C(=O)C(C(=O)c3ccccc3)=C2O)C1(C)C [CLUSIANONE] | 60
CC1(C)[C@@H](O)CC[C@]2(C)[C@H]3C(=O)C=C4[C@@H]5C[C@@](C)(C(=O)O)CC[C@]5(C)CC[C@@]4(C)[C@]3(C)CC[C@@H]12 [ENOXOLONE] | > 80
CC(C)=CC[C@H]1C[C@@]23C[C@@H](CC=C(C)C)C(C)(C)[C@@](CC=C(C)C)(C(=O)C(C(=O)c4ccc(O)c(O)c4)=C2OC1(C)C)C3=O [CAMBOGIN] | 60

system: not listed separately; test: Cytotoxicity against human Raji cells assessed as cell viability at 16 nmol after 48 hrs by trypan blue assay; type: cell-based; conditions: read-out: Activity; procedure, shortened: as §2

SMILES | viability at 48 h, 16 nmol [%]
O=C(c1ccc(O)c(O)c1)c1c(O)cc(O)cc1O [MACLURIN] | > 80
CC(C)=CC[C@@H]1C[C@@]2(CC=C(C)C)C(=O)[C@](CC=C(C)C)(C(=O)C(C(=O)c3ccccc3)=C2O)C1(C)C [CLUSIANONE] | > 80
CC1(C)[C@@H](O)CC[C@]2(C)[C@H]3C(=O)C=C4[C@@H]5C[C@@](C)(C(=O)O)CC[C@]5(C)CC[C@@]4(C)[C@]3(C)CC[C@@H]12 [ENOXOLONE] | > 80
CC(C)=CC[C@H]1C[C@@]23C[C@@H](CC=C(C)C)C(C)(C)[C@@](CC=C(C)C)(C(=O)C(C(=O)c4ccc(O)c(O)c4)=C2OC1(C)C)C3=O [CAMBOGIN] | > 80

system: Radical scavenging activity; test: Antioxidant activity assessed as DPPH radical scavenging activity; type: functional; conditions: not given
Procedure, shortened: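 Test compound in ethanol mixed with 2 mL of 0.1 mM DPPH solution; held 30 min at room temperature, then absorbance at 520 nm read. EC50 estimated by probit transformation; IC50 as mean ± SD of five replicates.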

IC50 [µM] | SMILES
> 100 | CC(C)=CC[C@@H]1C[C@@]2(CC=C(C)C)C(=O)[C@](CC=C(C)C)(C(=O)C(C(=O)c3ccccc3)=C2O)C1(C)C [CLUSIANONE]
13.3 | CC(C)=CC[C@H]1C[C@@]23C[C@@H](CC=C(C)C)C(C)(C)[C@@](CC=C(C)C)(C(=O)C(C(=O)c4ccc(O)c(O)c4)=C2OC1(C)C)C3=O [CAMBOGIN]

system: not listed separately; test: Cytotoxicity against human Raji cells assessed as cell viability at 3.2 nmol after 48 hrs by trypan blue assay; type: cell-based; conditions: read-out: Activity; procedure, shortened: as §2

SMILES | viability at 48 h, 3.2 nmol [%]
O=C(c1ccc(O)c(O)c1)c1c(O)cc(O)cc1O [MACLURIN] | > 80
CC(C)=CC[C@@H]1C[C@@]2(CC=C(C)C)C(=O)[C@](CC=C(C)C)(C(=O)C(C(=O)c3ccccc3)=C2O)C1(C)C [CLUSIANONE] | > 80
CC1(C)[C@@H](O)CC[C@]2(C)[C@H]3C(=O)C=C4[C@@H]5C[C@@](C)(C(=O)O)CC[C@]5(C)CC[C@@]4(C)[C@]3(C)CC[C@@H]12 [ENOXOLONE] | > 80
CC(C)=CC[C@H]1C[C@@]23C[C@@H](CC=C(C)C)C(C)(C)[C@@](CC=C(C)C)(C(=O)C(C(=O)c4ccc(O)c(O)c4)=C2OC1(C)C)C3=O [CAMBOGIN] | > 80

system: Raji; test: Inhibition of TPA-induced EBV-early antigen activation in human Raji cells at 0.32 nmol after 48 hrs relative to TPA; type: cell-based; design: scale not given: the % may be the effect or the level left; conditions: human gammaherpesvirus 4; procedure, shortened: as §1

SMILES | Activity [%]
O=C(c1ccc(O)c(O)c1)c1c(O)cc(O)cc1O [MACLURIN] | 94.3
CC(C)=CC[C@@H]1C[C@@]2(CC=C(C)C)C(=O)[C@](CC=C(C)C)(C(=O)C(C(=O)c3ccccc3)=C2O)C1(C)C [CLUSIANONE] | 100
CC1(C)[C@@H](O)CC[C@]2(C)[C@H]3C(=O)C=C4[C@@H]5C[C@@](C)(C(=O)O)CC[C@]5(C)CC[C@@]4(C)[C@]3(C)CC[C@@H]12 [ENOXOLONE] | 100
CC(C)=CC[C@H]1C[C@@]23C[C@@H](CC=C(C)C)C(C)(C)[C@@](CC=C(C)C)(C(=O)C(C(=O)c4ccc(O)c(O)c4)=C2OC1(C)C)C3=O [CAMBOGIN] | 100

system: Raji; test: Inhibition of TPA-induced EBV-early antigen activation in human Raji cells at 16 nmol after 48 hrs relative to TPA; type: cell-based; design: scale not given: the % may be the effect or the level left; conditions: human gammaherpesvirus 4; procedure, shortened: as §1

SMILES | Activity [%]
O=C(c1ccc(O)c(O)c1)c1c(O)cc(O)cc1O [MACLURIN] | 52.7
CC(C)=CC[C@@H]1C[C@@]2(CC=C(C)C)C(=O)[C@](CC=C(C)C)(C(=O)C(C(=O)c3ccccc3)=C2O)C1(C)C [CLUSIANONE] | 53.7
CC1(C)[C@@H](O)CC[C@]2(C)[C@H]3C(=O)C=C4[C@@H]5C[C@@](C)(C(=O)O)CC[C@]5(C)CC[C@@]4(C)[C@]3(C)CC[C@@H]12 [ENOXOLONE] | 54.3
CC(C)=CC[C@H]1C[C@@]23C[C@@H](CC=C(C)C)C(C)(C)[C@@](CC=C(C)C)(C(=O)C(C(=O)c4ccc(O)c(O)c4)=C2OC1(C)C)C3=O [CAMBOGIN] | 56

system: not listed separately; test: Cytotoxicity against human Raji cells assessed as cell viability at 0.32 nmol after 48 hrs by trypan blue assay; type: cell-based; conditions: read-out: Activity; procedure, shortened: as §2

SMILES | viability at 48 h, 0.32 nmol [%]
O=C(c1ccc(O)c(O)c1)c1c(O)cc(O)cc1O [MACLURIN] | > 80
CC(C)=CC[C@@H]1C[C@@]2(CC=C(C)C)C(=O)[C@](CC=C(C)C)(C(=O)C(C(=O)c3ccccc3)=C2O)C1(C)C [CLUSIANONE] | > 80
CC(C)=CC[C@H]1C[C@@]23C[C@@H](CC=C(C)C)C(C)(C)[C@@](CC=C(C)C)(C(=O)C(C(=O)c4ccc(O)c(O)c4)=C2OC1(C)C)C3=O [CAMBOGIN] | > 80
